Values after ≈ are worked out from the molar mass of the structure shown.
Key:
[1] = tested on: Escherichia coli; assay: Antibacterial activity against Escherichia coli XL1-blue by double-microdilution method; assay type: functional
[2] = tested on: Escherichia coli; assay: Antibacterial activity against Escherichia coli BL21 by double-microdilution method; assay type: functional
[3] = tested on: Escherichia coli; assay: Antibacterial activity against Escherichia coli R477-100 by double-microdilution method; assay type: functional
[4] = tested on: Escherichia coli; assay: Resistance index, MIC for aminoglycosides-resistant Escherichia coli XL1-blue harboring pET9d expressing APH(3')-1a enzyme to MIC for Escherichia coli XL1-blue; assay type: functional
Procedure, shortened: (§1)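 Ratio of MIC on the plasmid-bearing resistant strain to MIC on its background strain (pETSACG1 vs BL21; pET9d or pSF815 vs XL1 blue). MICs by NCCLS double microdilution from starting concentrations of 384 and 1.5 µg/mL, in duplicate, two to four experiments.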

[5] = tested on: Escherichia coli; assay: Antibacterial activity against kanamycin-resistant Escherichia coli AG100A expressing aminoglycosides resistant APH(3')-1 enzyme by double-microdilution method; assay type: functional
[6] = tested on: Bacillus subtilis; assay: Antibacterial activity against aminoglycosides-susceptible Bacillus subtilis ATCC 6633 by double-microdilution method; assay type: functional
[7] = tested on: Staphylococcus aureus; assay: Antibacterial activity against methicillin-resistant Staphylococcus aureus ATCC 43300 by double-microdilution method; assay type: functional
[8] = tested on: Escherichia coli; assay: Antibacterial activity against kanamycin-resistant Escherichia coli AG100B expressing aminoglycosides resistant APH(3')-1 enzyme by double-microdilution method; assay type: functional
[9] = tested on: Escherichia coli; assay: Antibacterial activity against aminoglycosides-resistant Escherichia coli XL1-blue harboring pSF815 expressing AAC(6')-APH(2'') enzyme by double-microdilution method; assay type: functional
[10] = tested on: Escherichia coli; assay: Inhibition of protein synthesis in Escherichia coli S30 extracts assessed as luciferase activity after 1 hr by coupled transcription/translation assay; assay type: functional; details: Escherichia coli, 1 h; read-out: IC50
Procedure, shortened: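 Coupled transcription/translation of the pBESTluc plasmid in E. coli S30 extract with varying compound concentrations, 37 °C for 60 min. Reactions were cooled on ice, diluted in Tris-phosphate pH 7.8 reagent, and luciferase luminescence was read immediately after substrate addition. IC50 came from concentration-response curves fitted to at least two independent experiments.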

[11] = tested on: Escherichia coli; assay: Antibacterial activity against aminoglycosides-resistant Escherichia coli BL21 harboring pETSACG1 expressing APH(3')-3a enzyme by double-microdilution method; assay type: functional
[12] = Inhibition of Escherichia coli DNA gyrase assessed as reduction in relaxed pBR322 DNA supercoiling activity after 1 hr by electrophoresis
Procedure, shortened: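 Supercoiling of relaxed pBR322 (12.5 ng/µL) by E. coli DNA gyrase in 35 mM Tris-Cl pH 7.5 with 24 mM KCl, 4 mM MgCl₂, 2 mM DTT, 1.8 mM spermidine, 1 mM ATP, 6.5% glycerol and 0.1 mg/mL BSA. Incubated 37 °C for 1 h, stopped with loading dye plus chloroform/isoamyl alcohol, and resolved on 1% agarose. IC50 is the concentration halving activity versus drug-free control.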

[13] = tested on: Escherichia coli; assay: Antibacterial activity against aminoglycosides-resistant Escherichia coli XL1-blue harboring pET9d expressing APH(3')-1a enzyme by double-microdilution method; assay type: functional
[14] = tested on: Escherichia coli; assay: Resistance index, MIC for aminoglycosides-resistant Escherichia coli XL1-blue harboring pSF815 expressing AAC(6')-APH(2'') enzyme to MIC for Escherichia coli XL1-blue; assay type: functional; procedure, shortened: as §1
[15] = Inhibition of Escherichia coli topoisomerase 4 assessed as reduction in supercoiled pBR322 DNA relaxation activity after 30 mins by electrophoresis
Procedure, shortened: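 E. coli TopoIV relaxation of supercoiled pBR322 in 40 mM HEPES-KOH pH 7.6 with 100 mM potassium glutamate, 10 mM Mg(OAc)₂, 10 mM DTT, 1 mM ATP and 50 µg/mL albumin. Incubated 37 °C for 30 min, stopped with EDTA, loading dye and chloroform/isoamyl alcohol, then run on 1% agarose. Supercoiled DNA percentage was quantified from gel images. IC50 is the 50% reduction versus drug-free control.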

[16] = tested on: Escherichia coli; assay: Antibacterial activity against Escherichia coli ATCC 25922 by double-microdilution method; assay type: functional
[17] = tested on: Escherichia coli; assay: Resistance index, MIC for aminoglycosides-resistant Escherichia coli BL21 harboring pETSACG1 expressing APH(3')-3a enzyme to MIC for Escherichia coli BL21; assay type: functional; procedure, shortened: as §1
[18] = Activity at aminoglycoside 3'-phosphotransferase 3a
[19] = Ratio of kcat/km for aminoglycoside 3'-phosphotransferase 3a

Structure (SMILES) | MIC [1] [µg/mL] | MIC [2] [µg/mL] | MIC [3] [µg/mL] | Ratio [4] | MIC [5] [µg/mL] | MIC [6] [µg/mL] | MIC [7] [µg/mL] | MIC [8] [µg/mL] | MIC [9] [µg/mL] | IC50 [10] [µM] | MIC [11] [µg/mL] | IC50 ([12]; read-out: IC50) [µM] | MIC [13] [µg/mL] | Ratio [14] | IC50 ([15]; read-out: IC50) [µM] | MIC [16] [µg/mL] | Ratio [17] | Km [18] [µM] | kcat [18] [s⁻¹] | kcat/Km [19] [×10⁴ /M/s] | other results
NC[C@@H]1O[C@H](O[C@H]2[C@@H](O)[C@H](O[C@@H]3[C@@H](O)[C@H](N)C[C@H](N)[C@H]3O[C@H]3O[C@H](CN)[C@@H](O)[C@H](O)[C@H]3N)O[C@@H]2C(=O)Nc2ccc(-c3cn(Cc4ccc(CN5CCN(c6cc7c(cc6F)c(=O)c(C(=O)O)cn7C6CC6)CC5)cc4)nn3)cc2)[C@H](N)[C@@H](O)[C@@H]1O | 3 (≈ 2.49 µM) | 0.4 (≈ 0.332 µM) | 1.5 (≈ 1.25 µM) | 1 | 0.75 (≈ 0.623 µM) | 1.5 (≈ 1.25 µM) | 3 (≈ 2.49 µM) | 3 (≈ 2.49 µM) | 24 (≈ 19.9 µM) | 16.7 | 0.4 (≈ 0.332 µM) | 0.085 | 3 (≈ 2.49 µM) | 8 | 0.55 | 3 (≈ 2.49 µM) | 1 |  |  |  | 
NC[C@@H]1O[C@H](O[C@H]2[C@@H](O)[C@H](O[C@@H]3[C@@H](O)[C@H](N)C[C@H](N)[C@H]3O[C@H]3O[C@H](CN)[C@@H](O)[C@H](O)[C@H]3N)O[C@@H]2C(=O)NCc2cn(CC(O)CN3CCN(c4cc5c(cc4F)c(=O)c(C(=O)O)cn5C4CC4)CC3)nn2)[C@H](N)[C@@H](O)[C@@H]1O (stereo partly specified) | 6 (≈ 5.47 µM) | 0.2 (≈ 0.182 µM) | 6 (≈ 5.47 µM) | 2 | 0.75 (≈ 0.684 µM) | 3 (≈ 2.74 µM) | 12 (≈ 10.9 µM) | 12 (≈ 10.9 µM) | 48 (≈ 43.8 µM) |  | 0.2 (≈ 0.182 µM) |  | 12 (≈ 10.9 µM) | 8 |  | 3 (≈ 2.74 µM) | 1 | 86.8 | 2.5 | 2.9 | 
NC[C@@H]1O[C@H](O[C@H]2[C@@H](O)[C@H](O[C@@H]3[C@@H](O)[C@H](N)C[C@H](N)[C@H]3O[C@H]3O[C@H](CN)[C@@H](O)[C@H](O)[C@H]3N)O[C@@H]2COCc2cn(CCN3CCN(c4cc5c(cc4F)c(=O)c(C(=O)O)cn5C4CC4)CC3)nn2)[C@H](N)[C@@H](O)[C@@H]1O | 3 (≈ 2.85 µM) | 0.2 (≈ 0.19 µM) | 3 (≈ 2.85 µM) | 4 | 0.38 (≈ 0.361 µM) | 0.75 (≈ 0.712 µM) | 6 (≈ 5.7 µM) | 12 (≈ 11.4 µM) | 12 (≈ 11.4 µM) | 18.1 | 0.2 (≈ 0.19 µM) | 0.041 | 12 (≈ 11.4 µM) | 4 | 7.9 | 3 (≈ 2.85 µM) | 1 |  |  |  | 
NC[C@@H]1O[C@H](O[C@H]2[C@@H](O)[C@H](O[C@@H]3[C@@H](O)[C@H](N)C[C@H](N)[C@H]3O[C@H]3O[C@H](CN)[C@@H](O)[C@H](O)[C@H]3N)O[C@@H]2CO)[C@H](N)[C@@H](O)[C@@H]1O [FRAMYCETIN] | 6 (≈ 9.76 µM) | 6 (≈ 9.76 µM) | 24 (≈ 39 µM) | 16 | 96 (≈ 156 µM) | 1.5 (≈ 2.44 µM) | 384 (≈ 625 µM) | 384 (≈ 625 µM) | > 384 | 10.5 | 48 (≈ 78.1 µM) |  | 96 (≈ 156 µM) | >64 |  | 48 (≈ 78.1 µM) | 8 | 5.7 | 2.4 | 42 | IC50 [12]: Not Active; IC50 [15]: Not Active

Reference: ChEMBL document CHEMBL1153403, “Design, synthesis, and evaluation of novel fluoroquinolone-aminoglycoside hybrid antibiotics” (J Med Chem, 2009)
